Drawing on ChEMBL document CHEMBL4813968, “Synthesis and evaluation of 3'-fluorinated 7-deazapurine nucleosides as antikinetoplastid agents” (Eur J Med Chem, 2021), this text covers EC50 for 13 compounds.

For orientation: EC50 means the concentration giving half of the maximal effect.

Assay [1] relates to Trypanosoma cruzi. Nature of the assay: Antitrypanosomal activity against Trypanosoma cruzi Tulahuen CL2 infected in human MRC5 cells assessed as inhibition of parasite growth incubated for 7 days by chlorophenol red-fl-D-galactopyranoside based spectrophotometric analysis. It counts as functional, organism-based. The note with it: Tulahuen CL2, MRC5, 168 h. The method, boiled down:
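T. cruzi Tulahuen CL2 β-galactosidase strain was maintained on MRC-5_SV2 cells. Wells held 4×10³ cells plus 4×10⁴ parasites with a 10-point 4-fold compound series, final DMSO <1%. After 7 days at 37 °C, 5% CO₂, substrate was added and absorbance read at 540 nm after 4 h at 37 °C. IC₅₀ was taken from % reduction versus infected and uninfected controls.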

Assay [2] has as its system Trypanosoma brucei brucei. Nature of the assay: Antitrypanosomal activity against Trypanosoma brucei brucei assessed as parasite growth inhibition. It is filed as functional, organism-based.
Assay [3] deals with Macrophage. Nature of the assay: Cytotoxicity against mouse primary macrophage cells assessed as reduction in cell viability. It is filed as cell-based. The method, boiled down: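 Macrophage toxicity was scored microscopically within the L. infantum assays, using cell detachment, lysis and granulation. At least 500 cells over adjacent fields were scored semi-quantitatively, and CC₅₀ was taken from % reduction in normal cells versus untreated controls.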

Assay [4] has as its system Leishmania infantum. Nature of the assay: Antileishmanial activity against Leishmania infantum MHOM/MA(BE)/67 infected in mouse primary peritoneal macrophages treated 2 hrs post-infection and incubated for 5 days by Giemsa staining based microscopic analysis. It counts as functional, organism-based. The note with it: MHOM/MA(BE)/67, Peritoneal macrophage. The method, boiled down: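 Peritoneal macrophages from mice, harvested 2 days after 2% potato starch stimulation, infected after 48 h with L. infantum in supplemented RPMI-1640 with 5% FCS. Compounds were added 2 h post-infection as a 10-point 4-fold dilution series, final DMSO <1%, and incubated 5 days at 37 °C, 5% CO₂. Amastigotes per macrophage were counted after 10% Giemsa staining, and IC₅₀ was taken from % reduction versus untreated-infected controls.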

Assay [5] concerns MRC5. Kind of assay: Cytotoxicity against human MRC5 cells assessed as reduction in cell viability after 3 days by resazurin dye based fluorimetric analysis. The note with it: MRC5, 72 h. The method, boiled down:
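MRC-5_SV2 cells, 1.5×10⁵ cells/mL in MEM with Earl's salts, L-glutamine, NaHCO₃ and 5% inactivated FCS, were exposed 3 days at 37 °C, 5% CO₂ to a 10-point 4-fold dilution series, final DMSO <1%. Resazurin was added for 4 h, fluorescence read at ex 550/em 590 nm, and IC₅₀ derived versus untreated and medium controls.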
(In general: Resazurin is reduced to fluorescent resorufin, in cell work by metabolically active cells.)

Assay [6] deals with Trypanosoma brucei rhodesiense. Nature of the assay: Antitrypanosomal activity against Trypanosoma brucei rhodesiense assessed as parasite growth inhibition. It counts as functional, organism-based.

Regarding `O=C(Cn1ccnc1[N+](=O)[O-])NCc1ccccc1` [BENZNIDAZOLE], the 50% effective concentration (EC50) in assay [1] stood at 2.02 µM.

As for `Cc1ccc(C(=O)Nc2ccc(S(=O)(=O)O)c3cc(S(=O)(=O)O)cc(S(=O)(=O)O)c23)cc1NC(=O)c1cccc(NC(=O)Nc2cccc(C(=O)Nc3cc(C(=O)Nc4ccc(S(=O)(=O)O)c5cc(S(=O)(=O)O)cc(S(=O)(=O)O)c45)ccc3C)c2)c1` [SURAMIN], in assay [2], the EC50 was determined as 0.03 µM.

Consider `O=c1[nH]cnc2c1c(I)cn2[C@@H]1O[C@H](CO)[C@@H](F)[C@H]1O`, for which the 50% effective concentration (EC50) in assay [2], in assay [3], in assay [4], in assay [5], in assay [1] and in assay [6] was over 64 µM throughout.

Turning to `O=c1[nH]cnc2c1c(F)cn2[C@@H]1O[C@H](CO)[C@@H](F)[C@H]1O`, the concentration giving a half-maximal response (EC50) in assay [2], in assay [3], in assay [4], in assay [5], in assay [1] and in assay [6] was over 64 µM in each case.

Consider `CCCCCCCCCCCCCCCCOP(=O)([O-])OCC[N+](C)(C)C` [MILTEFOSINE], for which the midpoint of the response in assay [4], the EC50, lay at 7.47 µM.

Turning to `O=c1[nH]cnc2c1ccn2[C@@H]1O[C@H](CO)[C@@H](F)[C@H]1O`, the EC50 in assay [2], in assay [3], in assay [4], in assay [5], in assay [1] and in assay [6] was over 64 µM throughout.

With `COc1nc(N)nc2c1ccn2[C@@H]1O[C@H](CO)[C@@H](F)[C@H]1O`, the EC50 in assay [2], in assay [3], in assay [4], in assay [5], in assay [1] and in assay [6] was over 64 µM throughout.

As to `COc1nc(N)nc2c1c(Br)cn2[C@@H]1O[C@H](CO)[C@@H](F)[C@H]1O`, the concentration giving a half-maximal response (EC50) in assay [2], in assay [3], in assay [4], in assay [5], in assay [1] and in assay [6] was over 64 µM each time.

Regarding `O=c1[nH]cnc2c1c(-c1ccccc1)cn2[C@@H]1O[C@H](CO)[C@@H](F)[C@H]1O`, the 50% effective concentration (EC50) in assay [2], in assay [3], in assay [4], in assay [5], in assay [1] and in assay [6] was over 64 µM each time.

For `Nc1nc(N)c2ncn([C@@H]3O[C@H](CO)[C@@H](F)[C@H]3O)c2n1`, the EC50 in assay [2], in assay [3], in assay [4], in assay [5], in assay [1] and in assay [6] was over 64 µM in each case.

As to `O=c1[nH]cnc2c1c(Br)cn2[C@@H]1O[C@H](CO)[C@@H](F)[C@H]1O`, the EC50 in assay [2], in assay [3], in assay [4], in assay [5], in assay [1] and in assay [6] was over 64 µM throughout.

On to `Nc1nc2c(ccn2[C@@H]2O[C@H](CO)[C@@H](F)[C@H]2O)c(=O)[nH]1`, for which the EC50 in assay [2], in assay [3], in assay [4], in assay [5], in assay [1] and in assay [6] was over 64 µM in each case.

Turning to `O=c1[nH]cnc2c1c(Cl)cn2[C@@H]1O[C@H](CO)[C@@H](F)[C@H]1O`, the EC50 in assay [2], in assay [3], in assay [4], in assay [5], in assay [1] and in assay [6] was over 64 µM in each case.
